# FLuc inh counter: counter-screen for luciferase assay inhibitors: firefly luciferase inhibition | ATPLite firefly luciferase biochemical luminescence, 10 min | inhibition, % at 10 µM | 200,000 compounds, 1.5% hits | AID 1006;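 active = inhibition above about 50% when tested at 10 µM, limit read from the data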
# C8 TRAIL sens: caspase-8 TRAIL sensitization | NB7+C8 cells + TRAIL, ATPlite viability luminescence | inhibition (viability loss, TRAIL sensitization), % at 10 µM | AID 624354 | 360,000 compounds, 1% hits;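 active = compounds causing at least 50% loss of cell viability in the single-dose screen, relative to plate controls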
# PPC-1+TRAIL kill: PPC-1 cancer cell killing with TRAIL present. PPC-1 cells + TRAIL, ATPLite viability luminescence. cell killing (% activity), % at 4 µM or 5 µM. 220,000 compounds, 0.41% hits. AID 1443;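 active = cell killing above 50% in the first pass at 4 µM, then a duplicate retest at 5 µM averaging 50% or more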
# FLuc stim CS: firefly luciferase counter-screen for stimulation assays; P08659; AID 1027; ATPlite luciferase biochemical, luminescence, 10 min; 0 = ATP-free wells, 1 = DMSO control; activation factor at 10 µM; 200,000 tested, under 10 active;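 active = luciferase activation factor, scaled between plate controls, of at least 2 with compound at 10 µM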
#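 Material: Luciferase/luciferin reagent mix; Doses: test compounds dosed from 2 mM stocks in 100% DMSO; Schedule: 10 min incubation after luciferase reagent addition, room temperature; Measured by: luminescence from luciferase reaction; Read-out: luminescence gain marking luciferase activators.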
# Hits are given with their value; n = inactive; x = no result given. Most compounds without a hit are left out; they make up all but 1.5% or so of the library.
SMILES,FLuc inh counter,C8 TRAIL sens,PPC-1+TRAIL kill,FLuc stim CS
COc1cccc(N2C(N)=NC(N)=NC2(C)C)c1,n,85.2,n,n
COCCCn1c(SCC(=O)NC2CCCCC2)nc2ccccc2c1=O,x,n,x,x
O=C(CCN1C(=O)c2ccc(Br)cc2C1=O)NC1CCCCC1,x,n,x,x
Cc1[nH]cnc1C(=O)N/N=C/c1c(Cl)cccc1Cl,x,59.2,x,x
Cc1cc(C)n(C(C)CNS(=O)(=O)c2ccc(Cl)cc2)n1 (stereo unspecified),x,n,x,x
O=c1ccc(Cl)nn1-c1ccccc1,x,n,x,x
N=c1oc2cc(O)ccc2cc1C(=O)Nc1ccc(Cl)cc1,x,48.5,x,x
COc1ccc(-c2cc3nc[nH]c(=O)c3s2)cc1,72,61,n,n
CCOC(=O)Cc1csc(NC(=O)/C=C/c2ccccc2Cl)n1,x,n,n,x
COc1ccc2[nH]c(C(=O)Nc3cccc(C)n3)cc2c1,x,55,n,x
CC(=O)N1CCN(c2ccccc2NC(=O)COc2ccccc2C)CC1,n,n,n,n
CCOc1cc(/C=N/Nc2ncnc(Cl)c2N)ccc1O,65,n,n,n
CCCC(=O)Nc1ccc(-c2csc(N/N=C\c3ccncc3)n2)cc1,x,71.0,n,x
CC(NS(=O)(=O)c1ccc2[nH]c(=O)[nH]c2c1)c1ccc(F)cc1 (stereo unspecified),x,n,x,x
COc1ccc(/C=C/C(=O)NCC(c2ccc(F)cc2)N2CCOCC2)cc1OC (stereo unspecified),x,n,n,x
COc1cc2c3nnc(-c4ccc(F)cc4)c-3cn(Cc3cccc(C)c3)c2cc1OC,n,59,n,n
Cc1nn(-c2ccccc2)c(/N=C/c2ccc(O)cc2)c1-c1ccccc1,n,52.8,n,n
O=C(Nc1nc(-c2ccncc2)cs1)c1ccco1,n,n,n,n
O=C1C2C3C=CC(CC3)C2C(=O)N1/N=C/c1ccc(O)c(O)c1 (stereo unspecified),n,n,n,n
CN(C(=O)CSc1nc2ccccc2[nH]1)C1CCS(=O)(=O)C1 (stereo unspecified),x,n,x,x
CCOc1ccc(/C=N/Nc2ccccn2)cc1OC,58,n,n,n
C[C@H]1CN([C@@H](C)CO)C(=O)c2cc(Br)cnc2O[C@@H]1CN(C)C(=O)Nc1ccc(C(F)(F)F)cc1,x,n,x,x
O=C(CSC(=S)N1CCSCC1)c1ccccc1,67.9,n,n,n
Oc1c(Br)cc(C=Nc2ccc3nc(-c4ccccc4)[nH]c3c2)c(O)c1Br,55.9,x,n,n
COc1ccccc1C(=O)Nc1ccc(N2CCCCC2)cc1,71,58,n,n
SMILES,FLuc inh counter,C8 TRAIL sens,PPC-1+TRAIL kill,FLuc stim CS
O=C(Nc1nc2ccccc2[nH]1)c1ccccc1OC(F)F,x,68.8,x,x
O=C1c2ccccc2C(=O)N1/N=C/c1ccc(O)c(O)c1,74.4,n,n,n
C[C@@H]1CN([C@H](C)CO)C(=O)c2cc(Br)cnc2O[C@@H]1CN(C)C(=O)C1CCOCC1,x,n,x,x
Cc1cc(-c2ccccc2)nc(SCc2ccc(C(=O)O)cc2)n1,x,n,x,x
N#Cc1cc2cc3c(cc2nc1SCC(=O)N1CCCC1)OCCO3,x,n,x,x
NC(=O)c1cc([N+](=O)[O-])ccc1NCc1ccc(O)cc1,x,n,x,x
CCOc1ncccc1C(=O)Nc1cc2c(cc1Br)OCCO2,x,n,x,x
COc1ccc(NC(=O)N2CCCc3ccccc32)cc1,n,n,n,n
Cc1ccc2oc(C(=O)Nc3nonc3C)c(C)c2c1,x,n,x,x
CCc1nc(N)nc(N)c1-c1ccc(Cl)c([N+](=O)[O-])c1,x,80.3,x,x
Cc1cc(N2CCCCC2)n2ncc(-c3ccc(Cl)cc3)c2n1,n,n,n,n
CS(=O)(=O)Nc1ccccc1C(=O)OCC(=O)N1CCC(c2ccccc2)=N1,x,n,x,x
COCCCN1C(=O)C(CC(=O)NCCCN(C)C)CC(C(=O)N2CCOCC2)=C1C (stereo unspecified),x,n,x,x
CC(NC1=CC(=O)c2cccnc2C1=O)C(O)c1ccccc1 (stereo unspecified),x,83.0,x,x
O=C(N/N=C/c1cccc(Cl)c1)C1CCCC1,x,n,x,x
COC(=O)CC1=NN(c2nc3ccccc3s2)C(=O)/C1=C/N(C)C,72,n,n,n
COc1cc(SC#N)ccc1N=Cc1c(C)[nH]n(-c2ccc(C)c(C)c2)c1=O,n,80.5,n,n
COc1cc(C(=O)OCC(=O)c2c[nH]c3ccccc23)ccc1OCC(=O)N1CCOCC1,n,n,n,n

# Compound activity (PubChem BioAssay)
